Calls of active or inactive are those of the source. The calls are words filed in the database; no cut-off is given here.
Tests used:
[1] = test system: Rattus norvegicus; test: Ex vivo induction of GST in Sprague-Dawley rat bladder at 7.5 umol/kg/day, po for 10 days measured on day 11 relative to control; format: functional
Procedure, shortened: (§1)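 Female Sprague-Dawley rats, 6 per group, gavaged with compound at 7.5 µmol/kg/day or soya oil for 10 days and killed on day 11. Bladder homogenized in ice-cold 0.2% Triton X-100 and cleared by centrifugation. NQO1 activity measured by the Ernster method, GST by the Habig method. Reported as treated/control mean ± SEM, ANOVA with Student-Newman-Keuls test.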

[2] = test system: Rattus norvegicus; test: Ex vivo induction of NQO1 in Sprague-Dawley rat bladder at 7.5 umol/kg/day, po for 10 days measured on day 11 relative to control; format: functional; procedure, shortened: as §1
[3] = test system: Rattus norvegicus; test: Ex vivo induction GST-mu protein expression in Sprague-Dawley rat bladder at 7.5 umol/kg/day, po for 10 days measured on day 11 by Western blot analysis; format: functional, organism-based
Procedure, shortened: (§2)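 Female Sprague-Dawley rats, 3 per group, gavaged once daily with compound at 7.5 µmol/kg or soya oil vehicle for 10 days. Killed on day 11. Bladder homogenized in 10 mM Tris-HCl pH 7.4, 0.25 M sucrose, 1 mM PMSF, 1 µg/ml leupeptin. 25-40 µg protein run by SDS-PAGE, then Western blot, with GAPDH as loading control.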

[4] = test system: NBT2; test: Induction of GCL protein expression in Nrf gene knockout rat NBT2 cells at 25 uM after 24 hrs Western blot analysis; format: functional, cell-based
Procedure, shortened: (§3)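 NBT-II cells transfected with Nrf2 stealth RNAi or control RNAi (0.584 nmol per dish, lipofectamine 2000) for 48 h. Then treated with compound at 25 µM or vehicle for 24 h, with 0.1% DMSO final. Lysates analyzed by Western blot for Nrf2, GCL, GST-α, GST-μ and NQO1, with GAPDH as loading control.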

[5] = molecular target: T1, Nuclear factor erythroid 2-related factor 2 (Rattus norvegicus) (UniProt O54968); test: Induction of Nrf-mediated NQO1 protein expression in wild type rat NBT2 cells at 25 uM after 24 hrs Western blot analysis; format: functional, cell-based; procedure, shortened: as §3
T1 sequence (whole entry): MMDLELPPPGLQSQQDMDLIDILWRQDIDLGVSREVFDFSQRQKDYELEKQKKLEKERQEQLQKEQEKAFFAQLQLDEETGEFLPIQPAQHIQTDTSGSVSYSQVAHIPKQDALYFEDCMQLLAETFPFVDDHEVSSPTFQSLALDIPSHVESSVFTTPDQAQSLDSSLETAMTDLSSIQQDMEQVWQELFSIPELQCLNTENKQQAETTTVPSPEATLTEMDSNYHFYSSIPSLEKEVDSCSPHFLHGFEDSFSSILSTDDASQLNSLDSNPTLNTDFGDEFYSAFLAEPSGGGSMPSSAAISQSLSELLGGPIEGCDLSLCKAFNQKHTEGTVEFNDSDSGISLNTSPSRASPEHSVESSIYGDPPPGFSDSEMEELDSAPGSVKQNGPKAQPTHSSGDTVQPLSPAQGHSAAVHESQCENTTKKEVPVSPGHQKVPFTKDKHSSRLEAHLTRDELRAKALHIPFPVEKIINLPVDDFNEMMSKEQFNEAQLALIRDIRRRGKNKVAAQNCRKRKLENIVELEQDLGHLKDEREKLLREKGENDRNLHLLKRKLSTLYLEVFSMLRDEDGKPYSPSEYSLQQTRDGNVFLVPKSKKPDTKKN

[6] = molecular target: T1, Nuclear factor erythroid 2-related factor 2 (Rattus norvegicus); test: Induction of Nrf-mediated GCL protein expression in wild type rat NBT2 cells at 25 uM after 24 hrs Western blot analysis; format: functional, cell-based; procedure, shortened: as §3
[7] = test system: Rattus norvegicus; test: Ex vivo induction GCL protein expression in Sprague-Dawley rat bladder at 7.5 umol/kg/day, po for 10 days measured on day 11 by Western blot analysis; format: functional, organism-based; procedure, shortened: as §2
[8] = test system: Rattus norvegicus; test: Ex vivo induction of NQO1 in Sprague-Dawley rat stomach at 7.5 umol/kg/day, po for 10 days measured on day 11 relative to control; format: functional
Procedure, shortened: (§4)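 Organs taken from the same rats used for the bladder study: female Sprague-Dawley, compound at 7.5 µmol/kg/day by gavage or soya oil for 10 days, killed on day 11. GI contents rinsed out under cold water and tissues stored at −80°C. Homogenized in 0.2% Triton X-100 and centrifuged. Supernatant NQO1 activity measured by the Ernster method, expressed as treated/control.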

[9] = test system: Rattus norvegicus; test: Ex vivo induction of NQO1 in Sprague-Dawley rat kidney at 7.5 umol/kg/day, po for 10 days measured on day 11 relative to control; format: functional; procedure, shortened: as §4
[10] = test system: NBT2; test: Induction of GST-mu protein expression in rat NBT2 cells after 24 hrs by Western blot analysis; format: functional, cell-based
Procedure, shortened: (§5)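 NBT-II rat bladder carcinoma cells grown in MEM with 10% FBS. Plated overnight, then exposed to compound at 25 or 50 µM for 24 h, with 0.1% DMSO final. Cells trypsinized, lysed with 1 mM PMSF and sonicated. 25-40 µg protein taken for Western blot, GAPDH as loading control. At least two experiments.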

[11] = test system: Rattus norvegicus; test: Ex vivo induction of NQO1 in Sprague-Dawley rat liver at 7.5 umol/kg/day, po for 10 days measured on day 11 relative to control; format: functional; procedure, shortened: as §4
[12] = test system: NBT2; test: Induction of NQO1 protein expression in Nrf gene knockout rat NBT2 cells at 25 uM after 24 hrs Western blot analysis; format: functional, cell-based; procedure, shortened: as §3
[13] = test system: Rattus norvegicus; test: Ex vivo induction GST-alpha protein expression in Sprague-Dawley rat bladder at 7.5 umol/kg/day, po for 10 days measured on day 11 by Western blot analysis; format: functional, organism-based; procedure, shortened: as §2
[14] = test system: Rattus norvegicus; test: Ex vivo induction of NQO1 in Sprague-Dawley rat ileum at 7.5 umol/kg/day, po for 10 days measured on day 11 relative to control; format: functional; procedure, shortened: as §4
[15] = test system: NBT2; test: Induction of GST-mu protein expression in Nrf gene knockout rat NBT2 cells at 25 uM after 24 hrs Western blot analysis; format: functional, cell-based; procedure, shortened: as §3
[16] = test system: Rattus norvegicus; test: Ex vivo induction of NQO1 in Sprague-Dawley rat colon at 7.5 umol/kg/day, po for 10 days measured on day 11 relative to control; format: functional; procedure, shortened: as §4
[17] = test system: NBT2; test: Induction of GCL protein expression in rat NBT2 cells at 25 to 50 uM after 24 hrs by Western blot analysis; format: functional, cell-based; procedure, shortened: as §5
[18] = test system: Rattus norvegicus; test: Ex vivo induction of NQO1 in Sprague-Dawley rat lung at 7.5 umol/kg/day, po for 10 days measured on day 11 relative to control; format: functional; procedure, shortened: as §4
[19] = molecular target: T1, Nuclear factor erythroid 2-related factor 2 (Rattus norvegicus); test: Induction of Nrf in wild type rat NBT2 cells at 25 uM after 24 hrs Western blot analysis; format: functional, cell-based; procedure, shortened: as §3
[20] = test system: Rattus norvegicus; test: Ex vivo induction GST-pi protein expression in Sprague-Dawley rat bladder at 7.5 umol/kg/day, po for 10 days measured on day 11 by Western blot analysis; format: functional, organism-based; procedure, shortened: as §2
[21] = test system: NBT2; test: Induction of GST-alpha protein expression in Nrf gene knockout rat NBT2 cells at 25 uM after 24 hrs Western blot analysis; format: functional, cell-based; procedure, shortened: as §3
[22] = test system: NBT2; test: Induction of GST-alpha protein expression in rat NBT2 cells after 24 hrs by Western blot analysis; format: functional, cell-based; procedure, shortened: as §5
[23] = molecular target: T1, Nuclear factor erythroid 2-related factor 2 (Rattus norvegicus); test: Induction of Nrf-mediated GST-alpha protein expression in wild type rat NBT2 cells at 25 uM after 24 hrs Western blot analysis; format: functional, cell-based; procedure, shortened: as §3
[24] = test system: Rattus norvegicus; test: Ex vivo induction of NQO1 in Sprague-Dawley rat duodenum at 7.5 umol/kg/day, po for 10 days measured on day 11 relative to control; format: functional; procedure, shortened: as §4
[25] = test system: NBT2; test: Induction of NQO1 protein expression in rat NBT2 cells after 24 hrs by Western blot analysis; format: functional, cell-based; procedure, shortened: as §5
[26] = molecular target: T1, Nuclear factor erythroid 2-related factor 2 (Rattus norvegicus); test: Induction of Nrf-mediated GST-mu protein expression in wild type rat NBT2 cells at 25 uM after 24 hrs Western blot analysis; format: functional, cell-based; procedure, shortened: as §3
[27] = test system: NBT2; test: Induction of GST-pi protein expression in rat NBT2 cells at 25 to 50 uM after 24 hrs by Western blot analysis; format: functional, cell-based; procedure, shortened: as §5
[28] = test system: Rattus norvegicus; test: Ex vivo induction of NQO1 in Sprague-Dawley rat jejunum at 7.5 umol/kg/day, po for 10 days measured on day 11 relative to control; format: functional; procedure, shortened: as §4

| Structure (SMILES) | fold change (FC) [1] | fold change (FC) [2] | fold change (FC) [8] | fold change (FC) [9] | fold change (FC) [11] | fold change (FC) [14] | fold change (FC) [16] | fold change (FC) [18] | fold change (FC) [24] | fold change (FC) [28] | also measured |
| --- | --- | --- | --- | --- | --- | --- | --- | --- | --- | --- | --- |
| CCOC(=O)c1cc(=S)ss1 | 1.09 | 1.13 |  |  |  |  |  |  |  |  |  |
| CC1Cc2ssc(=S)c2C1 (centres undefined) | 1.31 | 1.81 |  |  |  |  |  |  |  |  |  |
| Cc1ssc(=S)c1C(=O)O | 0.99 | 1.1 |  |  |  |  |  |  |  |  |  |
| CCOC(=O)C1CCc2c1ssc2=S (centres undefined) | 2.29 | 4.47 | 1.93 | 1.86 | 1.17 | 1.2 | 1 | 1.17 | 1.53 | 1.38 | Activity [3]: Active; Activity [4]: inactive; Activity [5]: Active; Activity [6]: Active; Activity [7]: Active; Activity [10]: Dose-dependent effect; Activity [12]: inactive; Activity [13]: Active; Activity [15]: inactive; Activity [17]: Active; Activity [19]: Active; Activity [20]: inactive; Activity [21]: inactive; Activity [22]: Dose-dependent effect; Activity [23]: Active; Activity [25]: Dose-dependent effect; Activity [26]: Active; Activity [27]: inactive |
| CCOC(=O)c1c(N)ssc1=S | 1.25 | 2.03 |  |  |  |  |  |  |  |  |  |
| O=c1ssc2c1CCC2 | 1.11 | 1.24 |  |  |  |  |  |  |  |  |  |
| Cc1c(S)ssc1=S | 1.08 | 1.29 |  |  |  |  |  |  |  |  |  |
| CCOC(=O)c1cssc1=S | 2.76 | 4.82 | 2.15 | 1.47 | 1.04 | 1.11 | 0.98 | 1.21 | 1.21 | 1.04 |  |
| S=c1ssc2c1CCCC2 | 1.05 | 1.46 |  |  |  |  |  |  |  |  |  |
| S=c1ccss1 [DITHIOLETHIONE] | 1.7 | 2.78 | 5.31 | 1.82 | 1.3 | 1.76 | 1.81 | 1.37 | 5.6 | 2.31 |  |
| CCOC(=O)C1Cc2ssc(=S)c2C1 (centres undefined) | 1.11 | 1.23 |  |  |  |  |  |  |  |  |  |
| S=c1ssc2c1CCC2 | 1.68 | 3.14 | 3.55 | 1.87 | 1.26 | 1.36 | 1.28 | 1.26 | 2.82 | 1.44 |  |

— ChEMBL document CHEMBL1177701, “Synthesis, biological evaluation, and structure-activity relationships of dithiolethiones as inducers of cytoprotective phase 2 enzymes” (J Med Chem, 2010)
